From ChEMBL document CHEMBL2417520, “Synthesis and biological evaluation of amino analogs of Ludartin: potent and selective cytotoxic agents” (Bioorg Med Chem Lett, 2013)

Tests used:
THP-1 [1] = experiment: Cytotoxicity against human THP1 cells assessed as cell growth inhibition at 50 uM after 48 hrs by sulphorhodamine B assay; type: functional; settings: THP-1, 48 h, read-out: GI
How it was run: (§1)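 Single-concentration screen of analogs at 50 µM for 48 h on overnight-adhered cells maintained in RPMI-1640/10% FBS at 37 °C, 5% CO2. Cells were fixed with ice-cold TCA (60 min) and stained 30 min with 0.4% SRB in 1% acetic acid. Bound dye was dissolved in 10 mM Tris and OD read at 570 nm, expressed as % growth inhibition.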

A549 [2] = experiment: Cytotoxicity against human A549 cells assessed as cell growth inhibition at 50 uM after 48 hrs by sulphorhodamine B assay; type: functional; settings: A549, 48 h, read-out: GI; how it was run: as §1
PC-3 [3] = experiment: Cytotoxicity against human PC3 cells assessed as cell growth inhibition at 50 uM after 48 hrs by sulphorhodamine B assay; type: functional; settings: PC-3, 48 h, read-out: GI; how it was run: as §1
HCT-116 [4] = experiment: Cytotoxicity against human HCT116 cells assessed as cell growth inhibition at 50 uM after 48 hrs by sulphorhodamine B assay; type: functional; settings: HCT-116, 48 h, read-out: GI; how it was run: as §1
THP-1 [5] = experiment: Cytotoxicity against human THP1 cells assessed as cell growth inhibition after 48 hrs by sulphorhodamine B assay; type: functional, cell-based; settings: THP-1, 48 h
How it was run: (§2)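 Cells grown in RPMI-1640 with 10% FBS and penicillin/streptomycin at 37 °C under 5% CO2, then allowed to adhere overnight. Only analogs giving >50% inhibition at 50 µM were retested at 10–100 µM for 48 h. Cells were fixed with cold TCA and stained with 0.4% SRB in 1% acetic acid. Dye was solubilised in 10 mM Tris and read at 570 nm to give IC50.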

PC-3 [6] = experiment: Cytotoxicity against human PC3 cells assessed as cell growth inhibition after 48 hrs by sulphorhodamine B assay; type: functional, cell-based; settings: PC-3, 48 h; how it was run: as §2
A549 [7] = experiment: Cytotoxicity against human A549 cells assessed as cell growth inhibition after 48 hrs by sulphorhodamine B assay; type: functional, cell-based; settings: A549, 48 h; how it was run: as §2
HCT-116 [8] = experiment: Cytotoxicity against human HCT116 cells assessed as cell growth inhibition after 48 hrs by sulphorhodamine B assay; type: functional, cell-based; settings: HCT-116, 48 h; how it was run: as §2
PC-3 [9] = experiment: Ratio of ludartin IC50 to compound IC50 for human PC3 cells; type: functional
A549 [10] = experiment: Ratio of ludartin IC50 to compound IC50 for human A549 cells; type: functional

CNC[C@@H]1C(=O)O[C@H]2[C@H]1CCC(C)=C1C[C@H]3O[C@@]3(C)[C@@H]12
inhibition of growth at 50 µM (THP-1 [1]): 25%
inhibition of growth at 50 µM (A549 [2]): 10%
inhibition of growth at 50 µM (PC-3 [3]): 12%
inhibition of growth at 50 µM (HCT-116 [4]): 16%

CCNC[C@@H]1C(=O)O[C@H]2[C@H]1CCC(C)=C1C[C@H]3O[C@@]3(C)[C@@H]12
IC50 (THP-1 [5]): 29 µM
inhibition of growth at 50 µM (THP-1 [1]): 68%
inhibition of growth at 50 µM (A549 [2]): 20%
inhibition of growth at 50 µM (PC-3 [3]): 43%
inhibition of growth at 50 µM (HCT-116 [4]): 36%

CCCNC[C@@H]1C(=O)O[C@H]2[C@H]1CCC(C)=C1C[C@H]3O[C@@]3(C)[C@@H]12
inhibition of growth at 50 µM (THP-1 [1]): 23%
inhibition of growth at 50 µM (A549 [2]): 39%
inhibition of growth at 50 µM (PC-3 [3]): 17%
inhibition of growth at 50 µM (HCT-116 [4]): 2%

CCCCNC[C@@H]1C(=O)O[C@H]2[C@H]1CCC(C)=C1C[C@H]3O[C@@]3(C)[C@@H]12
inhibition of growth at 50 µM (THP-1 [1]): 28%
inhibition of growth at 50 µM (A549 [2]): 0%
inhibition of growth at 50 µM (PC-3 [3]): 14%
inhibition of growth at 50 µM (HCT-116 [4]): 4%

CCN(CC)C[C@@H]1C(=O)O[C@H]2[C@H]1CCC(C)=C1C[C@H]3O[C@@]3(C)[C@@H]12
IC50 (THP-1 [5]): 3.5 µM
inhibition of growth at 50 µM (THP-1 [1]): 98%
inhibition of growth at 50 µM (A549 [2]): 73%
inhibition of growth at 50 µM (PC-3 [3]): 56%
IC50 (PC-3 [6]): 32 µM
IC50 (A549 [7]): 22 µM
IC50 (HCT-116 [8]): 3.7 µM
inhibition of growth at 50 µM (HCT-116 [4]): 95%

C=CCNC[C@@H]1C(=O)O[C@H]2[C@H]1CCC(C)=C1C[C@H]3O[C@@]3(C)[C@@H]12
inhibition of growth at 50 µM (THP-1 [1]): 39%
inhibition of growth at 50 µM (A549 [2]): 0%
inhibition of growth at 50 µM (PC-3 [3]): 16%
inhibition of growth at 50 µM (HCT-116 [4]): 28%

C#CCNC[C@@H]1C(=O)O[C@H]2[C@H]1CCC(C)=C1C[C@H]3O[C@@]3(C)[C@@H]12
inhibition of growth at 50 µM (THP-1 [1]): 40%
inhibition of growth at 50 µM (A549 [2]): 36%
inhibition of growth at 50 µM (PC-3 [3]): 33%
inhibition of growth at 50 µM (HCT-116 [4]): 4%

CC1=C2C[C@H]3O[C@@]3(C)[C@@H]2[C@H]2OC(=O)[C@@H](CN3CCCC3)[C@@H]2CC1
IC50 (THP-1 [5]): 26 µM
inhibition of growth at 50 µM (THP-1 [1]): 67%
inhibition of growth at 50 µM (A549 [2]): 0%
inhibition of growth at 50 µM (PC-3 [3]): 11%
inhibition of growth at 50 µM (HCT-116 [4]): 15%

CC1=C2C[C@H]3O[C@@]3(C)[C@@H]2[C@H]2OC(=O)[C@@H](CN3CCCCC3)[C@@H]2CC1
IC50 (THP-1 [5]): 3.9 µM
inhibition of growth at 50 µM (THP-1 [1]): 93%
inhibition of growth at 50 µM (A549 [2]): 87%
inhibition of growth at 50 µM (PC-3 [3]): 85%
IC50 (PC-3 [6]): 23 µM
IC50 (A549 [7]): 17 µM
IC50 (HCT-116 [8]): 4 µM
inhibition of growth at 50 µM (HCT-116 [4]): 90%

CC1=C2C[C@H]3O[C@@]3(C)[C@@H]2[C@H]2OC(=O)[C@@H](CN3CCOCC3)[C@@H]2CC1
IC50 (THP-1 [5]): 2.8 µM
inhibition of growth at 50 µM (THP-1 [1]): 97%
inhibition of growth at 50 µM (A549 [2]): 42%
inhibition of growth at 50 µM (PC-3 [3]): 59%
inhibition of growth at 50 µM (HCT-116 [4]): 58%

CC1=C2C[C@H]3O[C@@]3(C)[C@@H]2[C@H]2OC(=O)[C@@H](CNCc3ccc(F)cc3)[C@@H]2CC1
inhibition of growth at 50 µM (THP-1 [1]): 26%
inhibition of growth at 50 µM (A549 [2]): 16%
inhibition of growth at 50 µM (PC-3 [3]): 64%
inhibition of growth at 50 µM (HCT-116 [4]): 0%

CC1=C2C[C@H]3O[C@@]3(C)[C@@H]2[C@H]2OC(=O)[C@@H](Cn3ccnc3)[C@@H]2CC1
inhibition of growth at 50 µM (THP-1 [1]): 36%
inhibition of growth at 50 µM (A549 [2]): 0%
inhibition of growth at 50 µM (PC-3 [3]): 53%
inhibition of growth at 50 µM (HCT-116 [4]): 42%

CC1=C2C[C@H]3O[C@@]3(C)[C@@H]2[C@H]2OC(=O)[C@@H](Cn3cnc([N+](=O)[O-])c3)[C@@H]2CC1
inhibition of growth at 50 µM (THP-1 [1]): 32%
inhibition of growth at 50 µM (A549 [2]): 0%
inhibition of growth at 50 µM (PC-3 [3]): 15%
inhibition of growth at 50 µM (HCT-116 [4]): 30%

CC1=C2C[C@H]3O[C@@]3(C)[C@@H]2[C@H]2OC(=O)[C@@H](Cn3cncn3)[C@@H]2CC1
IC50 (THP-1 [5]): 15 µM
inhibition of growth at 50 µM (THP-1 [1]): 83%
inhibition of growth at 50 µM (A549 [2]): 69%
inhibition of growth at 50 µM (PC-3 [3]): 66%
IC50 (PC-3 [6]): 35 µM
IC50 (A549 [7]): 32 µM
IC50 (HCT-116 [8]): 20 µM
inhibition of growth at 50 µM (HCT-116 [4]): 70%

CC1=C2C[C@H]3O[C@@]3(C)[C@@H]2[C@H]2OC(=O)[C@@H](Cn3nc4ccccc4n3)[C@@H]2CC1
inhibition of growth at 50 µM (THP-1 [1]): 15%
inhibition of growth at 50 µM (A549 [2]): 25%
inhibition of growth at 50 µM (PC-3 [3]): 40%
inhibition of growth at 50 µM (HCT-116 [4]): 13%

CC1=C2C[C@H]3O[C@@]3(C)[C@@H]2[C@H]2OC(=O)[C@@H](Cn3ncc4ccc([N+](=O)[O-])cc43)[C@@H]2CC1
Ratio IC50 (PC-3 [9]): 3
IC50 (THP-1 [5]): 29 µM
inhibition of growth at 50 µM (THP-1 [1]): 63%
inhibition of growth at 50 µM (A549 [2]): 84%
inhibition of growth at 50 µM (PC-3 [3]): 99%
IC50 (PC-3 [6]): 2.2 µM
IC50 (A549 [7]): 35 µM
IC50 (HCT-116 [8]): 17 µM
inhibition of growth at 50 µM (HCT-116 [4]): 86%

CC1=C2C[C@H]3O[C@@]3(C)[C@@H]2[C@H]2OC(=O)[C@@H](Cn3ncc4cc([N+](=O)[O-])ccc43)[C@@H]2CC1
IC50 (THP-1 [5]): 31 µM
inhibition of growth at 50 µM (THP-1 [1]): 72%
inhibition of growth at 50 µM (A549 [2]): 99%
inhibition of growth at 50 µM (PC-3 [3]): 52%
IC50 (PC-3 [6]): 34 µM
IC50 (A549 [7]): 2.6 µM
Ratio IC50 (A549 [10]): 3
IC50 (HCT-116 [8]): 40 µM
inhibition of growth at 50 µM (HCT-116 [4]): 57%

C=C1C(=O)O[C@H]2[C@H]1CCC(C)=C1C[C@H]3O[C@@]3(C)[C@@H]12 [LUDARTIN]
IC50 (THP-1 [5]): 3.1 µM
inhibition of growth at 50 µM (THP-1 [1]): 98%
inhibition of growth at 50 µM (A549 [2]): 97%
inhibition of growth at 50 µM (PC-3 [3]): 97%
IC50 (PC-3 [6]): 7.5 µM
IC50 (A549 [7]): 7.4 µM
IC50 (HCT-116 [8]): 6.9 µM
inhibition of growth at 50 µM (HCT-116 [4]): 97%
